A selection: hits, their analogues and other compounds. The true share with any hit is near 3.6%.
HSF1 inh: HSF1 inhibition. NIH3T3-HGL HSE-luciferase, MG132-induced, luminescence 8 h; active compounds read low. activity change, negative = inhibition, % at 7.5 µM (by protocol). hit rate 0.77% among 300,000;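 active means more than half of replicate wells show activity change below -50%, luminescence cut by over half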;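 further: luciferase reports HSF-1 transcriptional activity via heat shock element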
STAT3 act-1: activators of IL-6 induced STAT3 signaling; hit rate 0.91% among 190,000; U3A cells, IL-6 STAT3-luciferase reporter, luminescence; 100% = signal with IL-6 EC80 alone; activation (% of control), % at 5.6 µM;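 active means activation above the screen-wide mean of compound activation plus 3 SD, cut at about 130% in these data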
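Test system: STAT3-luciferase reporter U3A cells; Detection: reporter luminescence signal; Times: 1 h compound pre-exposure, 6 h IL-6 stimulation, 37 °C; Benchmarks: IL-6-only high control; Also added: IL-6 stimulus at 33 ng/mL final.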
PolyA inhibitor: inhibitors of polyadenylation in S. cerevisiae; S. cerevisiae SKY197-pL101 polyadenylation reporter, beta-gal luminescence; efflux-impaired pdr1/pdr3 knockout yeast; score 100 = 6 SD above DMSO; hit rate 0.02% among 300,000; AID 1875; activity score, % at 12 µM;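 active means lowest replicate activity score at least 50, where 100 means six control SD above control mean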;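 further: yeast exposed to compound for 9 h at 30 °C; higher score means more reporter readthrough which indicates perturbed polyadenylation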
Hsp70 activator: switches on Hsp70 transcription | HeLa Hsp70 promoter luciferase reporter, luminescence; scaled: vehicle 0, proteasome-inhibitor control 100% | activation, % at 10 µM | hit rate 0.04% among 200,000;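 active means activation above the mean across all tested compounds plus 3 SD, cutoff set per campaign, cut at about 5.5% in these data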
PERK inh: human PERK inhibition, primary cell-based screen; CHO PERK-DD fusion, SEAP luminescence translation reporter; hit rate 0.17% among 220,000; Q9NZJ5; inhibition, % at 5.6 µM;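 active means inhibition above the mean inhibition of all tested compounds plus 3 SD, set separately per screening campaign, cut at about 2.9% in these data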;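 further: PERK kinase domain activated by AP20187 dimerizer at 100 nM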
AHR activator: activators of human aryl hydrocarbon receptor. P35869. AHR-responsive luciferase reporter cells, luminescence. activation, % at 5 µM. hit rate 2.5% among 320,000; in the data active means activation above about 47%
STAT3 act-2: STAT3 activation, confirmation assay; shares compounds with STAT3 act-1; U3A STAT3-luciferase reporter, IL-6 potentiation, luminescence; U3A cells lack STAT1; 100 means same as IL-6 alone; potentiation (% of control), % at 5.7 µM; hit rate 64% among 1,200; AID 1267;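 active means percent activation of the STAT3 luciferase reporter above a set limit taken from the earlier primary screen, cut at about 130% in these data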
NFkB act 2: activates NF-kappaB, counter-screen to STAT3 activators; human cells, NF-kappaB reporter activation; shares compounds with STAT3 act-1; activation (% of control), % at 5.7 µM; hit rate 11% among 1,200; in the data active means activation above about 120%;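 further: reporter induced by TNF-alpha stimulation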
STAT1 act: STAT1 activation in STAT3 activator counter-screen. shares compounds with STAT3 act-1. AID 1318. NIH 3T3 STAT1-luciferase reporter, IFN-gamma, luminescence. hit rate 13% among 1,200. activation (% of control), % at 5.7 µM;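 active means activation above the solvent-only control well mean plus 3 SD, set per screening run, cut at about 120% in these data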
Large screens that a line does not name were inactive (follow-up assays come after a bar, where shown).

O=C(Nc1ccc(Cl)cn1)c1ccc2ccccc2n1	STAT3 act-1 178 | STAT3 act-2 192 | NFkB act 2 130 | STAT1 act 137
CCCCc1cc(=O)oc2cc(C)cc(OCC(=O)NCc3cccnc3)c12	none (no result: STAT3 act-1, Hsp70 activator, PERK inh)
CCN(Cc1nc(-c2ccc(OC)c(OC)c2)no1)C(=O)c1ccoc1C	none (no result: STAT3 act-1, Hsp70 activator, PERK inh)
c1ccc(-n2cnnc2SCc2nc3ccccc3s2)cc1	STAT3 act-1 140 | STAT3 act-2 152 | NFkB act 2 122 | STAT1 act 132
Cc1sc2nc(N)sc2c1C	STAT3 act-1 162 (no result: HSF1 inh, PolyA inhibitor) | STAT3 act-2 147 | NFkB act 2 inactive | STAT1 act inactive
COc1cc(-c2cc(C(=O)Nc3ccc(O)cc3)c3ccccc3n2)cc(OC)c1OC	none (no result: STAT3 act-1, Hsp70 activator)
Cc1cc(C)c(C#N)c(SCc2nc3ccccc3[nH]2)n1	STAT3 act-1 185, AHR activator 68 | STAT3 act-2 165 | NFkB act 2 inactive | STAT1 act inactive
O=C(CNC(=O)c1ccc2c(c1)S(=O)(=O)N=C1CCCCCN12)Nc1ccc(F)c(F)c1	none (no result: STAT3 act-1, Hsp70 activator, PERK inh)
COc1ccc(-c2nnnn2-c2ccc(F)cc2F)cc1	none
O=C(NC(=S)Nc1nc(-c2ccccc2)cs1)c1cccs1	STAT3 act-1 142, AHR activator 68 | STAT3 act-2 147 | NFkB act 2 inactive | STAT1 act inactive
Cc1cc(-c2sccc2Br)nc(-n2cccc2)n1	STAT3 act-1 139 (no result: AHR activator) | STAT3 act-2 150 | NFkB act 2 inactive | STAT1 act inactive
COC(=O)C1CCN(C(=O)COC(=O)Cc2c[nH]c3ccccc23)CC1	STAT3 act-1 140 | STAT3 act-2 inactive | NFkB act 2 inactive | STAT1 act inactive
Cc1ccc2c(c1)NC(=O)C(CC(=O)Nc1ccc(Br)c(C)c1)O2 (stereo unspecified)	none (no result: STAT3 act-1, Hsp70 activator, PERK inh)
CCCCNC(=O)C1Cc2cc(S(=O)(=O)N3CCCC3)ccc2N1C(C)=O (stereo unspecified)	none (no result: STAT3 act-1, Hsp70 activator, PERK inh)
CCOc1ccccc1N(CC)C(=O)c1nn(C)c2c1CSc1ccccc1-2	none (no result: STAT3 act-1, Hsp70 activator, PERK inh)
Cc1cc(C(=O)c2cnc(/N=C/N(C)C)s2)c(F)cc1Cl	none
O=C(COc1ccc(F)cc1Cl)Nc1ccc(S(=O)(=O)Nc2nccs2)cc1	none (no result: STAT3 act-1, Hsp70 activator, PERK inh)
Cc1cc2c(cc1C)CSC(c1ccc3ccccc3c1O)SC2	STAT3 act-1 152 | STAT3 act-2 inactive | NFkB act 2 inactive | STAT1 act inactive
COc1ccc(Cl)cc1NC(=O)c1[nH]nc(OC)c1[N+](=O)[O-]	STAT3 act-1 144 | STAT3 act-2 140 | NFkB act 2 inactive | STAT1 act inactive
O=C(Nc1ccccc1)c1ccc2ccccc2n1	STAT3 act-1 153 | STAT3 act-2 188 | NFkB act 2 141 | STAT1 act 176
Cc1ccc(-n2[nH]c(C)c(/C=C3/C=Nc4ccccc43)c2=O)cc1C	STAT3 act-1 149.1, AHR activator 60.4 | STAT3 act-2 137.6 | NFkB act 2 inactive | STAT1 act inactive
COc1ccc(C(C)=O)c2c(O)cccc12	STAT3 act-1 150 | STAT3 act-2 148 | NFkB act 2 inactive | STAT1 act inactive
Cc1ccnc(NC(=O)CCC(=O)N(CC(=O)NCc2ccccc2)c2ccc3c(c2)OCO3)c1	STAT3 act-1 149 | STAT3 act-2 144 | NFkB act 2 inactive | STAT1 act inactive
Oc1ccccc1/C=C/c1noc(-c2ccccc2O)n1	STAT3 act-1 142, AHR activator 66 | STAT3 act-2 169 | NFkB act 2 inactive | STAT1 act inactive
Cc1ccc2nc(NC(=S)NC(=O)c3cccs3)sc2c1	STAT3 act-1 163 | STAT3 act-2 171 | NFkB act 2 126 | STAT1 act 132
N#Cc1ccsc1NC(=O)CSc1ncnc2ccccc12	STAT3 act-1 148 | STAT3 act-2 144 | NFkB act 2 inactive | STAT1 act inactive
O=C(Nc1cc(C(F)(F)F)ccc1N1CCOCC1)C1Cc2ccccc2CN1C(=O)c1ccco1 (stereo unspecified)	STAT3 act-1 139 | STAT3 act-2 inactive | NFkB act 2 inactive | STAT1 act inactive
CC1CCN(C(=O)Cn2c(=O)n(CCc3ccccc3)c(=O)c3ccccc32)CC1	STAT3 act-1 140 | STAT3 act-2 138 | NFkB act 2 inactive | STAT1 act inactive
Cc1cc(N)ccc1N1CCCC1	none
CC(C)Cn1c(N)c(C(=O)COC(=O)Cc2cccc(C(F)(F)F)c2)c(=O)n(C)c1=O	none (no result: STAT3 act-1, Hsp70 activator, PERK inh)
c1ccc(-c2nnc(CN3CCCc4ccccc43)o2)cc1	STAT3 act-1 145 | STAT3 act-2 inactive | NFkB act 2 inactive | STAT1 act inactive
O=C(O)C1CC=CCC1C(=O)Nc1ccc(S(=O)(=O)N2CCCc3ccccc32)cc1 (stereo unspecified)	STAT3 act-1 162 | STAT3 act-2 146 | NFkB act 2 inactive | STAT1 act inactive
c1ccc(-c2ccccc2OCCOCCN2CCc3ccccc3C2)cc1	STAT3 act-1 137.9 | STAT3 act-2 inactive | NFkB act 2 inactive | STAT1 act inactive
c1ccc(Cn2c(SCc3nc4ccccc4s3)nnc2-c2ccco2)cc1	none (no result: HSF1 inh)
O=C(Nc1ccc(Cl)c(Cl)c1)c1ccc2c(c1)OCO2	none (no result: STAT3 act-1, Hsp70 activator, PERK inh)
Cn1c(C(O)c2ccccc2F)nc(Cl)c1Cl (stereo unspecified)	none
Cc1cccc(C(=O)NC(C)c2ccc(-n3ccnc3)cc2)c1C (stereo unspecified)	none (no result: STAT3 act-1, Hsp70 activator, PERK inh)
Cc1ccsc1-c1ccnc(-n2cccc2)n1	STAT3 act-1 146, AHR activator 67 | STAT3 act-2 inactive | NFkB act 2 inactive | STAT1 act inactive
Cc1cccc(NC(=S)NC(=O)c2cccs2)n1	STAT3 act-1 141 | STAT3 act-2 138 | NFkB act 2 inactive | STAT1 act inactive
O=Cc1ccc2cccnc2n1	STAT3 act-1 148 | STAT3 act-2 146 | NFkB act 2 inactive | STAT1 act inactive
Cc1ccc(N(CC(=O)NCc2ccc3c(c2)OCO3)C(=O)CCC(=O)Nc2ccccn2)cc1	none (no result: STAT3 act-1, Hsp70 activator, PERK inh)
CC(O)Cn1c(N2CCCC2)nc2c1c(=O)[nH]c(=O)n2C (stereo unspecified)	none (no result: STAT3 act-1, Hsp70 activator, PERK inh)
CCN(CC(=O)Nc1c(F)cccc1F)C(=O)CCCNC(=O)c1ccc(Cl)cc1	none (no result: STAT3 act-1, Hsp70 activator, PERK inh)
COc1ccccc1N=C(C)C1=C(O)CC(c2ccccc2)CC1=O (stereo unspecified)	STAT3 act-1 147.8 | STAT3 act-2 inactive | NFkB act 2 140.5 | STAT1 act inactive
CC(C)CC(=O)NC(=S)Nc1nc(-c2ccccc2)cs1	STAT3 act-1 144, AHR activator 67 | STAT3 act-2 140 | NFkB act 2 inactive | STAT1 act inactive
O=C1C(C=NCc2ccco2)=C(O)c2ccccc21	STAT3 act-1 141 | STAT3 act-2 187 | NFkB act 2 135 | STAT1 act 164
O=C(CCc1ccccc1)NC(=S)Nc1ccccc1[N+](=O)[O-]	none (no result: STAT3 act-1, Hsp70 activator, PERK inh)
